The list is not random: actives were taken first. Their share in the collection is about 4.6%.
CHO parental Ca: counter-screen: ATP calcium response change in parental CHO cells | parental CHO-K1, ATP-induced calcium, Fluo-8 fluorescence | inhibition, % at 5.6 µM | actives 0.63% (n = 330,000);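 active = inhibition above that plate's mean sample inhibition plus 3 SD, cut at about 26% in these data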;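 also: 0% = ATP-challenged DMSO wells and 100% = DMSO wells without ATP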
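Material: Parental CHO cells | Reagent: ATP | Compound dosing: Single nominal dose of 5.6 µM per compound | Detection: Intracellular calcium via Fluo-8 no-wash fluorescent dye | Read-out: % inhibition of ATP-induced calcium mobilization | Benchmarks: Low control ATP plus DMSO, high control DMSO only | Replicates: Singlicate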
TAAR1 ag: human TAAR1 agonism; CHO RD-HGA16 TAAR1, Fluo-8 calcium fluorescence; vehicle wells 0%, saturating PEA agonist 100%; activation, % at 3 µM; actives 0.99% (n = 360,000); AID 624467;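 active = activation above the mean activation of all test compounds in the run plus 3 SD, cut at about 38% in these data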
Target sequence (Q96RJ0 whole entry, looked up): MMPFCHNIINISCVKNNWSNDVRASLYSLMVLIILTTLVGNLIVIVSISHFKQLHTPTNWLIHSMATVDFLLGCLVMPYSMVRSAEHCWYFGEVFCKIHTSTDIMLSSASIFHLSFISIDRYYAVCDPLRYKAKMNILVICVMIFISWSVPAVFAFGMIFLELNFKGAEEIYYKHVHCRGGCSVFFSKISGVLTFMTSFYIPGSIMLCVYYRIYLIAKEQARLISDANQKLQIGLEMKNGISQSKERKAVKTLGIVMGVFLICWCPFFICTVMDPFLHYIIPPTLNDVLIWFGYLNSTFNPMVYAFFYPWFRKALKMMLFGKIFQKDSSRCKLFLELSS
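Assay system – CHO-derived RD-HGA16 cells with stable Gα16 and human TAAR1 · Compound dosing – one-point dosing at 3 µM (nominal) · Incubation – 17-24 h seeding, 75 min 37 °C dye, 30 min RT · Measured by – kinetic Fluo-8 calcium fluorescence · Control set – DMSO vehicle as 0%, PEA at EC100 as 100% · Repeats – single well for each compound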
GPR7 antag: human neuropeptides B/W receptor 1 antagonism; P48145; GPR7-expressing cells, fluorescence antagonist assay; inhibition, % at 4.4 µM; actives 1.1% (n = 290,000); in the data active = inhibition above about 16%, passing the limit was not always enough;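 also: cells stimulated with the agonist NPW; 0% = agonist with vehicle and 100% = vehicle without agonist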
Target sequence (P48145 whole entry, looked up): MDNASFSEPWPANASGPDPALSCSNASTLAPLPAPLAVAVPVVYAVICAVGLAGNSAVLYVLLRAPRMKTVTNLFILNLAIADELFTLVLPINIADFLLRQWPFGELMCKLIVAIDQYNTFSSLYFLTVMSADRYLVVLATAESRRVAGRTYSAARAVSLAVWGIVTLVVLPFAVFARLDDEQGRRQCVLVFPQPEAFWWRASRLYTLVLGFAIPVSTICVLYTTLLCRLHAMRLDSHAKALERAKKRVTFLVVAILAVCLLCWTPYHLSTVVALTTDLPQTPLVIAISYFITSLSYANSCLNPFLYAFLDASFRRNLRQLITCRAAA
TAAR1 antag: antagonists of human TAAR1; Q96RJ0; CHO RD-HGA16 TAAR1, Fluo-8 calcium fluorescence, antagonist; inhibition, % at 3 µM; actives 1.5% (n = 360,000); AID 624466;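 active = inhibition above a per-plate cutoff, the mean inhibition of test compounds on that plate plus 3 SD, cut at about 49% in these data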;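 also: 0% = DMSO plus EC80 beta-PEA response and 100% = DMSO alone without agonist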
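Test system: CHO RD-HGA16 cells bearing hTAAR1 | Reagent: β-PEA, EC80 | Compound dosing: 3 µM, single point | Schedule: Dye loading 75 min at 37 °C, then 30 min room temperature | Signal: Calcium fluorescence with Fluo-8 | Evaluation: Percent inhibition of PEA-evoked calcium signal, max/basal emission ratio | Control set: DMSO-only wells and EC80 β-PEA-stimulated wells | Repeats: Singlicate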
OX1R antag-1: OX1R (human) antagonism | O43613 | OX1R-expressing cells, FRET antagonist read-out | inhibition, % at 6.6 µM | actives 1.8% (n = 330,000) | AID 485270; in the data active = inhibition mostly above about 38%, no sharp cut-off; inactive = mostly below about 40%;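 also: 0% = agonist challenge alone and 100% = reference antagonist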
OX1R antag-2: human HCRTR1 antagonism. O43613. CHO/OX1R cells, Fluo-8 calcium fluorescence, orexin A. inhibition, % at 5 µM. actives 0.43% (n = 330,000);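 active = inhibition above its plate's threshold, mean inhibition of all tested compounds on the plate plus 3 SD, cut at about 37% in these data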;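 also: 0% = orexin A challenge wells and 100% = SB-334867-A antagonist wells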
GPR7 antag conf: human GPR7 antagonism, confirmation assay; shares compounds with GPR7 antag; GPR7-expressing cells, calcium fluorescence antagonist mode; inhibition, % at 4.4 µM; AID 1952; actives 52% (n = 2,400); in the data active = inhibition above about 24%;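 also: stimulated with the GPR7 agonist NPW; 0% = agonist plus vehicle and 100% = vehicle alone without agonist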
MCHR1 antagonist: counter-screen for GPR7 antagonists: antagonists of human MCHR1 | shares compounds with GPR7 antag | MCHR1-expressing cells, fluorescence antagonist assay | inhibition, % at 4.4 µM | actives 62% (n = 2,400) | AID 2148; in the data active = inhibition above about 22%;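 also: 0% = vehicle with agonist and 100% = vehicle without agonist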
Starred values were filed as active, the others as inactive; . = no result shown.

SMILES | CHO parental Ca | TAAR1 ag | GPR7 antag | TAAR1 antag | OX1R antag-1 | OX1R antag-2 | GPR7 antag conf | MCHR1 antagonist
Cc1nc(NCCO)c(C#N)c2c1COC(C)(C)C2 | -7.6 | 6.5 | 25.9* | 11.7 | 3.6 | 2.3 | -20.7 | -4.8
CCc1cc(C(=O)OC)c(NC(=O)CCCC(=O)O)s1 | 8.1 | 8.8 | 26.2* | 2.2 | 8.4 | -4.0 | -2.7 | 0.0
CC(=O)Nc1cccc(OCC(=O)Nc2ccccc2)c1 | 1.7 | 10.7 | 12.7 | -7.1 | -2.7 | 3.7 | . | .
COc1ccc(C(=O)C[n+]2cccc3cc(OC)ccc32)cc1 | 3.0 | 0.8 | -3.5 | 17.9 | 13.9 | -7.3 | . | .
O=C(Nc1cccnc1)c1ccc(COc2ccccc2Br)o1 | 2.8 | 4.4 | 69.3* | 17.8 | 22.2 | -15.7 | 33.0* | 54.0*
CCOC(=O)c1c(-c2ccc(C)o2)csc1NC(=O)CN1CCOCC1 | 4.9 | 13.6 | -20.0 | 19.5 | 26.5 | -15.3 | . | .
O=C(Nc1nc2ccccc2s1)C1CCN(S(=O)(=O)c2cc([N+](=O)[O-])ccc2Cl)CC1 | 79.6* | 7.6 | 31.9* | 45.8 | 84.0* | 51.2* | 75.2* | 74.6*
COc1cccc(C(=O)NCc2ccc3c(c2)OCO3)c1OC | . | 2.7 | -7.2 | -14.4 | . | . | . | .
C/C(=N/NC(=O)CCc1ccccc1)c1ccc2c(c1)OCO2 | . | 0.5 | 25.7* | -18.9 | . | . | 2.1 | -3.1
Cc1cc(/C=C(/C#N)c2nc3ccccc3[nH]2)c(C)n1-c1cc(C(=O)O)cc(C(=O)O)c1 | . | 0.9 | -2.0 | -1.8 | . | . | . | .
CC1=C(O)C(=O)C(c2c(C)cc(C)c(Br)c2C)=C(O)C1=O | . | 3.4 | . | -10.6 | . | . | . | .
CCOC(=O)N1CCN(CC(O)COc2c(C)cccc2C)CC1 (centres undefined) | -4.0 | 1.2 | -7.9 | -16.3 | 3.7 | 15.2 | . | .
CC(C)c1ccc(NC(=O)C(c2ccc3c(c2)OCO3)N2CCCCC2)cc1 (centres undefined) | -4.7 | 6.2 | 24.4* | -8.0 | 1.8 | -37.5 | 13.6 | 39.8*
O=C(Cc1ccccc1)NCCc1cccc(Cl)c1 | -12.6 | 7.6 | -3.0 | -3.0 | 4.3 | -19.2 | . | .
S=C(NCc1ccccc1)Nc1ccc(Cl)cc1 | 12.7 | 6.8 | 21.2* | 32.3 | 13.4 | 11.1 | 18.5 | 42.9*
CC1(C(=O)NCc2ccccc2)CN(S(C)(=O)=O)CC(=O)N1Cc1cccs1 (centres undefined) | . | 0.9 | . | 10.0 | . | . | . | .
OCCNCc1ccc(OCc2ccc(Cl)cc2Cl)cc1 | 2.7 | 23.4 | 30.6* | 1.6 | 2.4 | 0.2 | 40.4* | 43.0*
CC(NC(=O)c1ccccc1NC(=O)CN1CCc2ccccc2C1)c1ccccc1 (centres undefined) | -57.7 | 7.3 | 17.3 | 26.4 | 13.0 | -13.8 | . | .
CC1Sc2ccc(S(=O)(=O)N3CCC(C(=O)Nc4ccc(Cl)cc4)CC3)cc2NC1=O (centres undefined) | 53.7* | 4.0 | 60.7* | 43.8 | 13.8 | 21.8 | 68.1* | 70.0*
CCC1Oc2ccc(C)cc2N(CC(=O)NC2CCCCC2)C1=O (centres undefined) | -8.5 | -2.5 | 31.8* | -4.0 | 6.7 | -18.5 | 20.1 | 16.1
CCOC(=O)C1=CC[C@@H](c2ccccc2)C(C#N)(C#N)[C@H]1/C=C/c1ccccc1 | . | 0.0 | . | 41.2 | . | . | . | .
CC(=O)Nc1ccc(NC(=O)c2ccc([N+](=O)[O-])cc2Cl)cc1 | 3.8 | 5.8 | 5.5 | -4.2 | 36.5 | -12.3 | . | .
O=S(=O)(Nc1nc2ccccc2nc1Cl)c1ccccc1C(F)(F)F | 0.6 | 6.5 | -9.4 | -10.0 | 16.4 | -1.3 | . | .
COc1ccc(C2CC(=O)C(C=NCCN3CCOCC3)=C(O)C2)cc1 (centres undefined) | -14.6 | 4.1 | 23.3* | -13.0 | 2.0 | -14.5 | -1.5 | 5.1
O=C(CSc1cn(CCNC(=O)c2ccccc2F)c2ccccc12)NCC1CCCO1 (centres undefined) | -21.8 | 5.1 | -8.8 | -14.8 | 21.2 | 5.5 | . | .
SMILES | CHO parental Ca | TAAR1 ag | GPR7 antag | TAAR1 antag | OX1R antag-1 | OX1R antag-2 | GPR7 antag conf | MCHR1 antagonist
COc1ccc2ccccc2c1/C=N/Nc1ccc(Cl)c(C(=O)O)c1 | -1.0 | -1.9 | 1.0 | -0.2 | 40.6 | -7.0 | . | .
O=C(Nc1ccccc1)Nc1ncc([N+](=O)[O-])s1 | . | 21.7 | 23.3* | -0.3 | . | . | 19.8 | 52.8*
Cc1ccccc1OCCn1cnc2cc([N+](=O)[O-])ccc2c1=O | 1.8 | 10.8 | 26.2* | 49.2* | 31.2 | -27.0 | 27.1* | 54.8*
CC(C)NC(=O)COC(=O)c1ccc(Oc2ccccc2)cc1 | 2.4 | 5.7 | 28.4* | 9.6 | 18.0 | -8.0 | 5.6 | 34.9*
CCN(C(=O)COC(=O)/C(C#N)=C/c1ccc(N(C)C)cc1)C1CCS(=O)(=O)C1 (centres undefined) | -1.3 | 2.8 | . | -15.3 | 7.6 | 8.2 | . | .
Cn1ncc([N+](=O)[O-])c1C(=O)N/N=C/c1ccc(F)cc1 | -5.0 | 0.5 | -7.0 | -2.4 | 42.7 | -4.3 | . | .
C=CC(=O)NC1CCCCN(C)C1=O (centres undefined) | . | 0.8 | . | -10.8 | . | . | . | .
Cc1cc(C)cc(OCC(=O)N2N=C(c3cccnc3)CC2(O)C(F)(F)F)c1 (centres undefined) | -3.3 | 5.0 | -4.7 | 9.5 | 4.9 | -3.0 | . | .
COc1ccc(CCN(C)C(=S)Nc2ccc(SC(F)F)cc2)cc1OC | -2.2 | 5.0 | 39.4* | 12.9 | 16.9 | -4.1 | 12.4 | 10.6
O=C(NCc1cccnc1)C(=O)N/N=C/c1ccccc1[N+](=O)[O-] | -6.6 | 10.2 | -8.7 | -12.3 | 19.0 | -5.8 | . | .
OCCN1CCN(CC(O)COc2ccc(C34CC5CC(CC(C5)C3)C4)cc2)CC1 (centres undefined) | 9.2 | 19.8 | 40.2* | -6.1 | 10.3 | -6.6 | 34.6* | 51.0*
CC(C)[C@@H]1CC[C@@H](C)C[C@H]1OC(=O)C[n+]1cc(-c2ccc(Cl)cc2)n2c1CCCCC2 | 9.6 | 7.8 | 58.2* | -23.5 | 7.3 | 9.2 | 64.9* | 83.5*
Cc1ccc(S(=O)(=O)N(C)c2ccc(OCC(=O)Nc3cccc(-n4cnnn4)c3C)cc2)cc1 | -3.8 | 3.4 | 21.6* | -3.7 | 11.7 | -25.1 | 5.5 | 33.2*
O=C(N/N=C/c1ccccc1)c1cc(-c2ccc3c(c2)OCO3)n[nH]1 | -9.1 | 14.3 | 22.5* | 21.2 | 13.2 | -30.8 | -0.7 | 36.2*
CC(=O)Nc1ccc(S(=O)(=O)N(CCCN2CCOCC2)Cc2cccs2)cc1 | -19.9 | 7.0 | 24.9* | 9.5 | 4.6 | -0.7 | 0.9 | 15.9
